Assay results taken from ChEMBL document CHEMBL1146344, “Design, synthesis, and evaluation of 2-aryl-3-heteroaryl-1,3-thiazolidin-4-ones as anti-HIV agents” (Bioorg Med Chem, 2007).

Assays:
[1] = Cytotoxicity against CEM cells; format: cell-based; settings: human, CEM (CCRF-CEM) cells
In short: (§1)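 Mock-infected MT-4 or CEM cultures exposed to compound dilutions at 37 °C, with incubation times as in the antiviral runs. Viable cell number determined. Means of at least two separate experiments.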

[2] = Cytotoxicity against MT4 cells; format: cell-based; settings: human; in short: as §1

Compound: Fc1cccc(F)c1C1SCc2nc3ccccc3n21 (configuration not stated) [THIAZOLOBENZIMIDAZOLE]
- CC50 [1]: 50 µM
- CC50 [2]: 19.2 µM
